Test results as given in PMC2748811 (The Biochemical journal, 2009).
Values joined by “and” are separate entries in the source; they are usually repeats but may differ in a detail not shown here. Equal entries are not always repeated. Where two headings read alike, the source gives them in different places.

How the values were obtained:
[1] = biological target: T1, PRMDR (multi-drug-resistant HIV-1 PR) (Human immunodeficiency virus type 1 group M subtype B, UniProt P04585, A559V/I542V/I581L/K533R/L498I/L551P/L578M/V570T); type: biochemical; conditions: for relative potency at inducing monomer formation: dose–response data, results not shown
PRT26A = conditions: read-out: dissociation constant (Kd); ref [30]; cited from earlier work
HIV-1 PR dimerization = experiment: Size-exclusion chromatography elution of HIV-1 PRs; type: biochemical; conditions: 1 μM (PRT26A 2 μM); 37 °C 60 min
[2] = biological target: T1, PRMDR (multi-drug-resistant HIV-1 PR); experiment: Co-elution of inhibitors with PRMDR on size-exclusion chromatography; type: binding; conditions: for co-elution with PRMDR: MS detection
Procedure, shortened: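 PR_MDR was diluted to 0.25–2 μM subunit concentration in 150 mM ammonium acetate (pH 5.4) with 0.1 mg·ml⁻¹ BSA (final). The active-site inhibitor came from a 1 mM stock in 100% DMSO. Samples were incubated at 37 °C, and 8 μl was injected onto a BioSep SEC3000 column run isocratically at 0.35 ml·min⁻¹ in the same buffer. Detection was by fluorescence and by MS in SIM mode on chosen molecular ions.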

[3] = biological target: T1, PRMDR (multi-drug-resistant HIV-1 PR); conditions: ref [20]; cited from earlier work
[4] = tested on: PR dimerization within infected cells; conditions: fluorescence resonance energy transfer assay; ref [32]; cited from earlier work
[5] = biological target: T1, PRMDR (multi-drug-resistant HIV-1 PR); type: biochemical; conditions: 25 μM P27; PRMDR 1 μM; 16 h at 37 °C; excitation 280 nm
Procedure, shortened: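 PR_MDR (1 μM final) was incubated 16 h at 37 °C with 25 μM peptide dimerization inhibitor in 150 mM ammonium acetate containing 100 μg·ml⁻¹ BSA. An 8 μl sample was run by SEC in running buffer at pH 5.4, 0.35 ml·min⁻¹ isocratic. Fluorescence was read at 280 nm excitation and 350 nm emission, with emission spectra from 325–375 nm taken at each peak apex against reference spectra at 10.2 and 12 min. MS used SIM at m/z 1086 (10⁺).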

[6] = biological target: T1, PRMDR (multi-drug-resistant HIV-1 PR); experiment: PR activity with fluorescent PR substrate after peptide treatment; type: biochemical; conditions: 16 h at 37 °C, PRMDR 1 μM; for PR activity: untreated 2.6
[7] = tested on: PRWT (wild-type HIV-1 PR); experiment: Co-elution of active-site inhibitors with PRWT on size-exclusion chromatography; type: binding; conditions: results not shown
PRWT = conditions: 5 min pre-incubation with ≤25 nM PRWT; ref [16]; cited from earlier work
[8] = tested on: monomeric and dimeric forms of PR; conditions: 13C-labelled tryptophan residues of PR; ref [21]; cited from earlier work
[9] = tested on: HIV-1 PR (autoproteolysis); experiment: PR stability and autoproteolysis; type: biochemical; conditions: for autoproteolysis (SDS/PAGE): 20 h at 40 μM, 20 °C; for autoproteolysis (RP-HPLC–MS): after incubation in 150 mM ammonium acetate pH 5.4, results not shown
Procedure, shortened: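 Wild-type and multi-drug-resistant HIV-1 PR incubated 16–24 h in ammonium acetate buffer, with or without 1 mM TCEP. Activity read with a fluorescent PR substrate, mean ± S.D. Cleavage checked on Coomassie-stained 10 % Bis/Tris SDS/PAGE. Alternatively, 37 °C samples were quenched with solid guanidine hydrochloride (6 M final) for RP-HPLC, gradient to 95 % solvent B, monitored at 205/276 nm and by electrospray MS.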

PRMDR dimer = type: binding, HIV-1; conditions: 16 h at 37 °C; for Kd: 150 mM ammonium acetate pH 5.4
HIV-2 PR dimerization = experiment: Size-exclusion chromatography elution of oxidized HIV-2 PR; type: biochemical; conditions: after hydrogen peroxide treatment; results not shown
[10] = 25 μM P27, PRMDR 1 μM, 16 h at 37 °C, MS
[11] = 20 h at 37 °C, 150 mM ammonium acetate pH 5.4, 2 μM PR, n = 3
[12] = PRMDR 0.25–2 μM, approximate, MS

Ac-CTLNF [acetylated-CTLNF]
relative potency at inducing monomer formation [1]: P27 > CTLNF > Ac-CTLNF > Ac-TLNF

PRT26A: autoproteolysis-resistant and monomeric HIV-1 PR
Kd (PRT26A): > 1000 µM | elution time by MS (HIV-1 PR dimerization): 11.2 min and 11.0 min

Cc1ccccc1CNC(=O)[C@H]1N(C(=O)[C@@H](O)[C@H](Cc2ccccc2)NC(=O)c2cccc(O)c2C)CSC1(C)C [JE-2147]
correlation coefficient, JE-2147 area vs PRMDR area by MS ([2]; MS, PRMDR dose–response): 0.997 | elution time of inhibitor co-eluting with PRMDR ([2]; molecular ion of inhibitor by MS, PRMDR also 10.8 min): 10.8 min | effect on PRMDR elution ([1]; 1 μM JE-2147, PRMDR 0.25–2 μM, 16 h at 37 °C): PRMDR eluted as the earlier form (dimer)

PQITLRKKRRQRRRPPQVSFNFCTLNF [P27]
inhibition of PRMDR activity [3]: inhibit PRMDR activity | block of PR dimerization within infected cells [4]: block PR dimerization within infected cells | emission maximum λmax, dimer [5]: 346 nm | emission maximum λmax, monomer [5]: 352 nm | PRMDR elution time, dimer peak [1, 10]: 10.8 min | PRMDR elution time, monomer peak [1, 10]: 11.3 min | monomer induced ([1]; 25 μM P27, PRMDR at 0.5 μM): 80% | monomer induced ([1]; 25 μM P27, PRMDR at 1 μM): approx. 40% | time to clear evidence of monomer formation ([1]; 50 μM P27): ≤ 4 h | time to maximum effect / plateau of monomer formation ([1]; 50 μM P27, PR 1 μM): 10 to 12 h | time of peak absolute amount of detectable monomer ([1]; 50 μM P27, steadily decreased thereafter): 6 to 8 h | PRMDR peak elution time ([1]; 50 μM peptide, PRMDR 1 μM, 16 h at 37 °C, MS m/z 1086): 11.3 min | total PRMDR not recovered after treatment as compared to untreated ([1]; P27, PRMDR 1 μM, 16 h): approx. 20% | relative potency at inducing monomer formation [1]: P27 > CTLNF > Ac-CTLNF > Ac-TLNF | PR activity ([6]; 25 μM P27): 1.85 RFU min^−1 · μg^−1 | decrease in PRMDR enzyme activity ([6]; 50 μM P27): 99% | PR activity ([6]; 50 μM P27): 0.0 RFU min^−1 · μg^−1

CC(C)(C)NC(=O)[C@@H]1C[C@@H]2CCCC[C@@H]2CN1C[C@@H](O)[C@H](Cc1ccccc1)NC(=O)[C@H](CC(N)=O)NC(=O)c1ccc2ccccc2n1 [saquinavir]
co-elution with PRMDR [2]: did not elute with PRMDR | co-elution with PRWT [7]: co-elute with PRWT

CTLNF [reference compound]
relative potency at inducing monomer formation [1]: P27 > CTLNF > Ac-CTLNF > Ac-TLNF | IC50 (PRWT): 150 µM

Ac-SEYL-OH
interaction with PR by NMR [8]: interaction of a peptide dimerization inhibitor (Ac-SEYL-OH) with both monomeric and dimeric forms of PR

Ac-TLNF [acetylated-TLNF, reference compound]
relative potency at inducing monomer formation [1]: P27 > CTLNF > Ac-CTLNF > Ac-TLNF

CC(C)c1nc(CN(C)C(=O)N[C@H](C(=O)N[C@@H](Cc2ccccc2)C[C@H](O)[C@H](Cc2ccccc2)NC(=O)OCc2cncs2)C(C)C)cs1 [ritonavir]
co-elution with PRMDR [2]: did not elute with PRMDR | co-elution with PRWT [7]: co-elute with PRWT

PRWT: wild-type HIV-1 PR
autoproteolysis (SDS/PAGE) ([9]; 150 mM ammonium acetate pH 5.4): extensive autoproteolysis | PR activity lost [9, 11]: more than 95% | autoproteolysis (RP-HPLC–MS) [9]: substantial autoproteolysis | autoproteolysis ([9]; within 4 h of incubation): approx. 40%

PRMDR: multi-drug-resistant HIV-1 PR with L10I, K45R, I54V, L63P, A71V, V82T, L90M and I93L
elution time, earlier-eluting (dimer) PRMDR peak (PRMDR dimer; [12]): ~10.8 min | elution time, later-eluting (monomer) PRMDR peak (PRMDR dimer; [12]): ~11.3 min | Kd (PRMDR dimer; read-out: apparent Kd for dimer dissociation, as dimeric concentration, dimeric concentration): ~0.25 µM | Kd (PRMDR dimer; read-out: apparent Kd for dimer dissociation, monomeric concentration): ~0.5 µM | elution time by MS (HIV-1 PR dimerization): 10.8 min | autoproteolysis (SDS/PAGE) ([9]; 150 mM ammonium acetate pH 5.4): remained intact | PR activity after incubation [9, 11]: remained unaffected | autoproteolysis (RP-HPLC–MS) [9]: remained intact

CSC[C@H](NC(=O)COc1cccc2cnccc12)C(=O)N[C@@H](Cc1ccccc1)[C@H](O)C(=O)N1CSC[C@H]1C(=O)NC(C)(C)C [KNI-272]
co-elution with PRMDR [2]: did not elute with PRMDR | co-elution with PRWT [7]: co-elute with PRWT

B1: PRHIV-2-OX: oxidized HIV-2 PR (protein, UniProt P04584 514-612, looked up)
Protease: PQFSLWKRPVVTAYIEGQPVEVLLDTGADDSIVAGIELGNNYSPKIVGGIGGFINTKEYKNVEIEVLNKKVRATIMTGDTPINIFGRNILTALGMSLNL
modifications: Protease oxidized
elution of oxidized HIV-2 PR (HIV-2 PR dimerization): consistent with a monomeric form of the PR
